Experimental data published in ChEMBL document CHEMBL1142304, “Synthesis and biological activity of phosphonate analogues and geometric isomers of the highly potent phosphoantigen (E)-1-hydroxy-2-methylbut-2-enyl 4-diphosphate” (J Med Chem, 2008).
The source made the active and inactive calls. The calls are words filed in the database; no cut-off is given here.

Columns and labels:
[1] = Agonist activity at human Vgamma9Vdelta2 receptor expressed in T cells assessed as stimulation of TNFalpha release by ELISA; type: functional, cell-based; details: T-cell
[2] = tested on: T-cell; test: Effect on proliferation of human T cell expressing Vgamma9Vdelta2 receptor in cynomolgus monkey co-treated with IL2 assessed as circulating T cells in blood at 0.02 mg/kg, iv; type: functional, organism-based; set-up: dose 0.02 mg/kg
In short: (§1)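 Cynomolgus monkeys were dosed i.v. in Ringer lactate, either as a 30 min infusion (50 mL) or as a bolus depending on the series, with IL-2 0.6 M IU s.c. daily for 5 days. Blood was sampled predose and on days 4, 5, 7, 11 and 14. Circulating γδ-cells were counted by flow cytometry (Vγ9/CD3/CD69 staining, counting beads).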

[3] = tested on: T-cell; test: Effect on proliferation of human T cell expressing Vgamma9Vdelta2 receptor in cynomolgus monkey co-treated with IL2 assessed as circulating T cells in blood at 5 mg/kg, iv; type: functional, organism-based; set-up: dose 5 mg/kg
In short: (§2)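 Purpose-bred cynomolgus monkeys (7 male, 7 female, 1.8–3.5 kg) got an i.v. bolus in Ringer lactate, with IL-2 0.6 M IU s.c. daily for 5 days. Blood was taken predose and on days 4, 5, 7, 11 and 14. Whole-blood flow cytometry used anti-Vγ9, CD3 and CD69 staining, red-cell lysis and counting fluorospheres for absolute counts.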

[4] = tested on: T-cell; test: Effect on proliferation of human T cell expressing Vgamma9Vdelta2 receptor in cynomolgus monkey co-treated with IL2 assessed as circulating T cells in blood at 10 mg/kg, iv; type: functional, organism-based; set-up: dose 10 mg/kg; in short: as §2
[5] = Effect on proliferation of human T cell expressing Vgamma9Vdelta2 receptor in cynomolgus monkey co-treated with IL2 assessed as circulating T cells in blood at 2.5 mg/kg, iv; type: functional; in short: as §1
[6] = tested on: Rattus norvegicus; test: Drug level in iv dosed rat assessed as recovered compound after 7 days; type: ADME, organism-based; details: in vivo, 168 h
[7] = Drug level in iv dosed rat assessed as excreted compound in urine; type: ADME, organism-based; details: read-out: Drug uptake
[8] = Chemical stability at 4 degC after 7 days; type: physicochemical; details: 168 h
In short: (§3)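 Pyrophosphate analogue tested as 0.3 mM solution and pyrophosphonate analogue as 0.5 mM solution under the stated temperature, 0.1 N HCl or H2O2 stress. Degradation was measured by ionic chromatography with conductometric detection and estimated as % of relative area.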

[9] = Chemical stability assessed as degradation at 25 degC after 7 days; type: physicochemical; details: 168 h; in short: as §3
[10] = Chemical stability assessed as degradation at 60 degC after 24 hrs; type: physicochemical; details: read-out: Activity; in short: as §3
[11] = Chemical stability assessed as degradation in 3% H2O2 at 60 degC after 2 hrs; type: physicochemical; details: read-out: Activity; in short: as §3

C/C(=C/CO)CCP(=O)(O)O
EC50 [1]: > 100000 nM

C/C(=C/CO)CCP(=O)(O)OP(=O)(O)O
EC50 [1]: > 100000 nM

C/C(=C\COP(=O)(O)OP(=O)(O)O)CO
EC50 [1]: 0.39 nM | Activity [2]: Active | Activity [3]: Active | Activity [4]: Active | Activity [5]: 40% | Drug uptake [6]: 80% | dose excreted [7]: 50% | Stability [8]: Stable | degradation [9]: 5% | degraded at 24 h [10]: 14% | degraded at 2 h [11]: 4%

C/C(=C\CO)COP(=O)(O)OP(=O)(O)O
EC50 [1]: 93.5 nM

C/C(=C/CO)COP(=O)(O)OP(=O)(O)O
EC50 [1]: > 100000 nM

CC(O)(CBr)CCOP(=O)(O)OP(=O)(O)O (configuration not stated) [BROMOHYDRIN PYROPHOSPHATE]
EC50 [1]: 23.9 nM

C/C(=C/COP(=O)(O)OP(=O)(O)O)CO
EC50 [1]: 252 nM
